Test results as given in ChEMBL document CHEMBL4842326, “Design, synthesis and biological evaluation of 3, 4-disubstituted-imidazolidine-2, 5-dione derivatives as HDAC6 selective inhibitors” (Eur J Med Chem, 2021).
Activity calls are given as the source filed them. No cut-off for these calls is given here.

What was measured:
[1] = tested on: HL-60; test: Induction of apoptosis in human HL-60 cells assessed as viable cells at 3 uM after 48 hrs by Annexin V-FITC/propidium iodide staining based flow cytometric analysis (reference value: 93.4%); assay type: functional; settings: read-out: Activity
How it was run: (§1)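 HL-60 cells (1 × 10^6/well) exposed 48 h to compound dilutions, collected, PBS-washed, resuspended in Annexin V-FITC binding buffer, stained with propidium iodide and Annexin V-FITC for 15 min, then analysed by flow cytometry.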

[2] = molecular target: Histone deacetylase 2 (Homo sapiens, UniProt Q92769)
Histone deacetylase 2, sequence (Q92769 whole entry): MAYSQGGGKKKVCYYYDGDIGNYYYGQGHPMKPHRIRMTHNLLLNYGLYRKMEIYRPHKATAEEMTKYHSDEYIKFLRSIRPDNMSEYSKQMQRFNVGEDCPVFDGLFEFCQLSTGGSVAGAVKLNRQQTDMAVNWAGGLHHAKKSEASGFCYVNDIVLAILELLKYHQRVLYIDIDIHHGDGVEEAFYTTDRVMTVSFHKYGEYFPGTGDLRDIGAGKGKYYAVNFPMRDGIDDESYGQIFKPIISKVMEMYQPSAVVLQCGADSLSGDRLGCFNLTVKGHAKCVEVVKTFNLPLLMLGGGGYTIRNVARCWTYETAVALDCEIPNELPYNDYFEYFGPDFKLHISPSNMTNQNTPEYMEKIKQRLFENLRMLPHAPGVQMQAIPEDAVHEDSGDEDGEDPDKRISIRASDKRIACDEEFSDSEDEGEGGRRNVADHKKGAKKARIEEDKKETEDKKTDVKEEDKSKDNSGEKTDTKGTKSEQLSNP

[3] = tested on: Jurkat; test: Antiproliferative activity against human Jurkat cells assessed as inhibition of cell proliferation after 48 hrs by MTT assay; assay type: functional, cell-based
How it was run: (§2)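 Leukemia/myeloma lines grown in RPMI1640 with 10% FBS at 37 °C, 5% CO2; seeded at 3500–4000 cells/well, cultured overnight, then exposed to serial dilutions for 48 h.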

[4] = molecular target: T1, Protein deacetylase HDAC6 (Homo sapiens) (UniProt Q9UBN7); test: Inhibition of HDAC6 in human HL-60 cells assessed as increase in acetylation of alpha tubulin measured up to 24 hrs by Western blot analysis; assay type: cell-based; settings: time hrs <=24
T1 sequence (whole entry): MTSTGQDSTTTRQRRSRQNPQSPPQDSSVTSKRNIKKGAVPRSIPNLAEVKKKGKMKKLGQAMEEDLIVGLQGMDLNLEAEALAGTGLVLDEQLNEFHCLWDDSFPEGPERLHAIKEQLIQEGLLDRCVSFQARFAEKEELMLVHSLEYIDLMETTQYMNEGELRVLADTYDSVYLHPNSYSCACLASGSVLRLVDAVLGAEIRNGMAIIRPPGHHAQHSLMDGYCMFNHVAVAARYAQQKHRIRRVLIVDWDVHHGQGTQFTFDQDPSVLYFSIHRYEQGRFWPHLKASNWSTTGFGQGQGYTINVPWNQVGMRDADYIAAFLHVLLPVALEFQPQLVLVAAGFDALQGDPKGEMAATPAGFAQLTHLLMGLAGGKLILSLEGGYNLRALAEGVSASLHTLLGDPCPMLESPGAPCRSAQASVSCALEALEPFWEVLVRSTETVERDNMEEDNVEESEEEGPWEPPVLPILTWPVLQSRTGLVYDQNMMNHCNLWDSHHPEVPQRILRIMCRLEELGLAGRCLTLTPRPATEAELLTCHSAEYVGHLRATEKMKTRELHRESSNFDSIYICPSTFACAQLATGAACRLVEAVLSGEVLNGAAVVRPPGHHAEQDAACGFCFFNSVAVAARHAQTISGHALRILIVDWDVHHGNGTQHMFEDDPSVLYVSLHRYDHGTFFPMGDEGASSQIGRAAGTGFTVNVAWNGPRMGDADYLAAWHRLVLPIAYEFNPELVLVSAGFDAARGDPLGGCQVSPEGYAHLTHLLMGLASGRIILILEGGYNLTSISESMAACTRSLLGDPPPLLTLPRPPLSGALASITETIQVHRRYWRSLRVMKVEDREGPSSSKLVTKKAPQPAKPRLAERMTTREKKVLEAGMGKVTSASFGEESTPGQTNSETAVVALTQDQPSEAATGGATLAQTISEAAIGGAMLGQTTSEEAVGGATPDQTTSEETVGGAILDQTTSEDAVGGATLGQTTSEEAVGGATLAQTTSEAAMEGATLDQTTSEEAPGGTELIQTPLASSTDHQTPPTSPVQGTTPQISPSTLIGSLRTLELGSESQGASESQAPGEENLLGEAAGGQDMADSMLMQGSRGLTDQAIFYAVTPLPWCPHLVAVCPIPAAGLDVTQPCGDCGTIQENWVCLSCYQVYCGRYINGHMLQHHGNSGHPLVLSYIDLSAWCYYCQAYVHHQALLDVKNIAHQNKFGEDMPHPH
How it was run: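 HL-60 cells treated 12 h or 24 h, pelleted, lysed in RIPA with 1 mM PMSF on ice 30 min, cleared at 4 °C; lysates run on 12.5% SDS-PAGE, blotted to PVDF, blocked in 5% milk 1 h, probed overnight at 4 °C for acetyl-α-tubulin, acetyl-H3 and GAPDH, secondary 1 h, ECL detection.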

[5] = tested on: HL-60; test: Induction of apoptosis in human HL-60 cells at 3 uM measured after 48 hrs by TUNEL staining based fluorescence microscopy; assay type: functional, cell-based
How it was run: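 HL-60 cells (1 × 10^6/well) given 3 µM compound or vehicle (0.2% DMSO) for 48 h; washed in cold PBS, fixed in paraformaldehyde 30 min, permeabilised with 0.5% Triton X-100 for 5 min, labelled 60 min with FITC-12-dUTP plus terminal deoxynucleotidyl transferase, washed twice, green fluorescence imaged by microscopy.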

[6] = Stability of the compound in rabbit plasma assessed as decrease in compound degradation incubated up to 12 hrs by HPLC analysis; assay type: ADME, cell-free, Oryctolagus cuniculus
[7] = Cytotoxicity against human GEC1 cells assessed as decrease in cell viability after 48 hrs by MTT assay; assay type: cell-based; settings: GEC1, 48 h
How it was run: (§3)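 Normal cells: HUVECs in RPMI1640 with 10% FBS plus 0.1% heparin, GEC-1 in RPMI1640 with 10% FBS. Seeded 8 h, then treated with serial dilutions for 48 h; 0.5% MTT for 4 h, supernatant removed, DMSO added, absorbance read at 570 nm.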

[8] = species: Homo sapiens; test: Selectivity ratio of IC50 for HDAC8 (unknown origin) to IC50 for HDAC6 (unknown origin)
[9] = molecular target: T2, Protein deacetylase HDAC6 (Homo sapiens, UniProt Q9UBN7); test: Inhibition of HDAC6 (unknown origin) using Ac-LeuGlyLy-s(Ac)-AMC as substrate preincubated for 10 mins followed by substrate addition and further incubated for 2 hrs by fluorescence microtiter plate reader assay
T2 sequence (Q9UBN7 whole entry): T1 sequence (whole entry)

[10] = species: Homo sapiens; test: Selectivity ratio of IC50 for HDAC2 (unknown origin) to IC50 for HDAC6 (unknown origin)
[11] = tested on: HL-60; test: Induction of apoptosis in human HL-60 cells assessed as late apoptotic cells at 3 uM after 48 hrs by Annexin V-FITC/propidium iodide staining based flow cytometric analysis (reference value: 1.45%); assay type: functional; how it was run: as §1
[12] = tested on: HUVEC; test: Cytotoxicity against human HUVEC cells assessed as decrease in cell viability after 48 hrs by MTT assay; assay type: cell-based; how it was run: as §3
[13] = tested on: HEL; test: Antiproliferative activity against human HEL cells assessed as inhibition of cell proliferation after 48 hrs by MTT assay; assay type: functional, cell-based; how it was run: as §2
[14] = tested on: HL-60; test: Induction of mitochondrial membrane potential depolarization in human HL-60 cells at 3 uM by fluorescence assay; assay type: functional, cell-based; settings: time hrs <=24, TDE = time-dependent effect
How it was run: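 HL-60 cells (1 × 10^6) seeded overnight, exposed to compound or vehicle (0.2% DMSO) for the indicated times, then loaded with TMRE (100 nM) 30 min at 37 °C; washed three times in PBS, fluorescence read at Ex 540/Em 579 nm.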

[15] = tested on: KG-1; test: Antiproliferative activity against human KG-1 cells assessed as inhibition of cell proliferation after 48 hrs by MTT assay; assay type: functional, cell-based; settings: KG-1, 48 h; how it was run: as §2
[16] = molecular target: T1, Protein deacetylase HDAC6 (Homo sapiens); test: Potency index, ratio of tubastatin-A IC50 to test compound IC50 for HDAC6 (unknown origin) using Ac-LeuGlyLy-s(Ac)-AMC as substrate preincubated for 10 mins followed by substrate addition and further incubated for 2 hrs by fluorescence microtiter plate reader assay

`O=C(NO)c1ccc(CN2C(=O)C(Cc3ccccc3)N(Cc3cccnc3)C2=O)cc1` (racemic) showed a viability at 3 µM [1] of 79.4%, an IC50 [2] of 12.3 µM and an IC50 [3] of 9.29 µM. The inhibition [4] was “Dose-Dependent Effect”, the Activity [5] was “Active” and the Stabilty [6] was “Stable”. It also gave an IC50 [7] of 68.2 µM, a Ratio IC50 [8] of 1640 and an IC50 [9] of 0.0021 µM. It also gave a Ratio IC50 [10] of 5860, an Activity [11] of 10% and an IC50 [12] of 83.1 µM. The IC50 [13] was 4.58 µM, the Activity [14] was “Tde” and the IC50 [15] was 7.04 µM. It also gave a Ratio IC50 [16] of 12.
